From PubChem BioAssay
Kir21 inh – inhibitors of mouse Kir2.1 inward-rectifier potassium channel. AID 1672. HEK293-Kir2.1, FluxOR thallium flux fluorescence; stronger effect = lower value. B-score at 10 µM. 0.85% of 310,000 active;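 active = fluorescence ratio B-score at or below minus 3 SD of library scores, with starting-brightness B-score within 2 SD, cut at about -4.2 in these data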;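 note: channel flux triggered by added potassium and thallium sulfate stimulus; B-score of peak minus minimum fluorescence over baseline after thallium stimulus; more negative B-score means stronger Kir2.1 block with less thallium influx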
KCNK9 block – inhibitors of human KCNK9 two-pore domain potassium channel; HEK293 KCNK9, FluxOR thallium flux fluorescence; stronger effect = lower value; Q9NPC2; AID 488922; 1.2% of 310,000 active; B-score at 10 µM;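 active = ratio B-score over 3 SD below the library mean, with starting fluorescence within 5 SD of its mean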;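 note: negative B-score means less thallium flux so channel inhibition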
KCNK3 inh – human KCNK3 channel inhibition, primary screen; B-score at 10 µM; AID 602410; 0.84% of 340,000 active; CHO-KCNK3 thallium flux, FluxOR fluorescence; stronger effect = lower value;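 active = B-score under library mean minus 4 SD, starting fluorescence ratio at most library mean plus 5 SD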;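 note: more negative B-score means stronger inhibition of thallium flux through KCNK3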
Target sequence (O14649 whole entry, looked up): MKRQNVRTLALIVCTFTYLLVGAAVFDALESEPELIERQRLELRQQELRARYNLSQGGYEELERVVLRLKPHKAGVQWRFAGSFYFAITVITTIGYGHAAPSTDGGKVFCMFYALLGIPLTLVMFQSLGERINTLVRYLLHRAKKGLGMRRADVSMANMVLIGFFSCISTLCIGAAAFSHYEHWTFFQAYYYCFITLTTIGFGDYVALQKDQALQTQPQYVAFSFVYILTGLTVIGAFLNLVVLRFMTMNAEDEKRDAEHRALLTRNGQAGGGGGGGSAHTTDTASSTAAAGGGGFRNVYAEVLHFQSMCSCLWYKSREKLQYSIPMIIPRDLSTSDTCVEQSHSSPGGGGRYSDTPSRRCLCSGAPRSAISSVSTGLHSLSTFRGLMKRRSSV
KCNQ1 inh – human KCNQ1 channel inhibition | P51787 | CHO-K1 KCNQ1, FluxOR thallium flux fluorescence; stronger effect = higher value | B-score at 10 µM | 1.3% of 310,000 active | AID 2642;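 active = compounds whose thallium flux B-score, printed positive for inhibition, exceeds three library SD while starting fluorescence stays within three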;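 note: channel opened by potassium depolarization with thallium stimulus after 20 min compound exposure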
KCNQ1 act – potentiators or activators of human KCNQ1 potassium channel; P51787; CHO-K1 KCNQ1, thallium flux FluxOR fluorescence; stronger effect = higher value; B-score at 10 µM; 0.35% of 310,000 active; AID 2648;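 active = fluorescence ratio B-score, a plate-corrected score, at least three library SD, with initial intensity B-score within 5 SD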
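Schedule – 37 °C overnight plating, 90-min dark dye load, 20-min compound pretreatment · System – stable KCNQ1 CHO-K1 line · Probe or stimulus – thallium- and potassium-containing depolarizing buffer · Measured by – kinetic FluxOR fluorescence, 10 s baseline plus 110 s post-stimulus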
hERG protect – shields human hERG channel from block by proarrhythmic agents | CHO-hERG, FluxOR thallium flux, dofetilide IC70 present | Q12809 | AID 1511 | 0.51% of 310,000 active | activation (rescue from dofetilide block), less the hit threshold, % at 10 µM;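 active = activation above the mean of controls blocked by dofetilide plus 5 SD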;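 note: thallium influx through hERG after potassium depolarization seen as dye fluorescence rise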
KCNK9 block conf – human KCNK9 inhibitor confirmation | shares compounds with KCNK9 block | HEK293 KCNK9 cells, FluxOR thallium flux fluorescence | inhibition, % at 10 µM | 43% of 4,900 active;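 active = thallium signal inhibited by more than 5 SD of the compound-free buffer control wells, on both duplicate plates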;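 note: 0% = assay buffer control wells without compound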
Kir2-1 spec – selectivity of KCNK9 modulators against mouse Kir2.1 | shares compounds with KCNK9 block | Kir2.1 cells, FluxOR thallium flux fluorescence | inhibition, % at 10 µM | 4% of 4,900 active | AID 492993;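 active = thallium signal drop more than 5 SD beyond the mean of the no-compound control wells, seen in both duplicate plates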;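 note: signal is fluorescence rise after thallium addition divided by baseline fluorescence; plate controls were assay buffer only for no effect and full block by chlorpromazine control for full effect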
HEK293 Tl ctr – non-induced cell nonspecific activity of KCNK9 modulators | shares compounds with KCNK9 block | non-induced KCNK9-HEK293, FluxOR thallium flux | inhibition, % at 10 µM | 40% of 4,900 active | AID 492997;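 active = thallium signal drop beyond 5 SD of the untreated control mean, on both duplicate plates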;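 note: plate controls were buffer only IC0 wells for no effect and SID17386958 at its maximal inhibitory level for full effect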
KCNK3 confirm – human KCNK3 channel inhibition, confirmation assay; shares compounds with KCNK3 inh; CHO-KCNK3 thallium flux, FluxOR fluorescence; 0% buffer, 100% carvedilol maximal block; ratio percent of control, % at 10 µM; 99% of 2,400 active; AID 651638;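 active = ratio percent of control, averaged over triplicates, above buffer control mean plus 5 SD, cut at about 64% in these data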;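 note: ratio is the fluorescence rise from min to max over baseline after thallium stimulus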
KCNK3 noninduced – counter-screen for KCNK3 inhibitors: effect in non-induced cells. shares compounds with KCNK3 inh. non-induced KCNK3 parental cells, FluxOR thallium flux; stronger effect = lower value. thallium flux ratio (lower = more inhibition) at 10 µM. 40% of 2,400 active. AID 651747;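 active = thallium flux ratio, averaged over three wells, more than 5 SD below the buffer control mean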;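 note: host cells are CHO cells without KCNK3 induction; ratio is peak minus trough fluorescence over baseline then normalized to buffer controls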
* = called active by the depositor; i = inactive; . = no result shown. Hits are enriched below; roughly 3.7% of the tested compounds scored in any of these assays.

SMILES | Kir21 inh | KCNK9 block | KCNK3 inh | KCNQ1 inh | KCNQ1 act | hERG protect | KCNK3 confirm | KCNK3 noninduced | others
CC(C)(C)[C@]1(O)C[C@@H]2OC(=O)C[C@@]23C(=O)O[C@@H]2OC(=O)[C@@H](O)C213 (stereo partly drawn) | . | . | i | . | . | . | . | .
CC(C)CCNC(=O)c1cc(C(=O)c2cc(Br)ccc2O)cn(CCC(C)C)c1=O | -0.37 | i | -11.4* | i | i | -8.5 | 102.7* | i
CCCCn1c(C)c(C(=O)O)c2cc(OC)c3ccccc3c21 | 1.78 | i | i | i | i | 0.4 | . | .
CN(C)C1(CNC(=O)c2ccc(Cl)c(S(=O)(=O)NCc3ccco3)c2)CCCCC1 | 0.09 | i | i | i | i | -12.2 | . | .
O=C(c1ccc(Cl)cc1)C1CCCN(Cc2ccc3nonc3c2)C1 (stereo not drawn) | -1.99 | -8.12* | -9.16* | i | i | -13.4 | 95.3* | i | KCNK9 block conf=58.5%*;Kir2-1 spec=i;HEK293 Tl ctr=i
Clc1ccc(CCC(Cn2ccnc2)Sc2c(Cl)cccc2Cl)cc1 (stereo not drawn) | . | . | -14.4* | . | . | . | 119.7* | 0.153*
CCN(CC)C(=O)c1ccc(NC(=O)Nc2ccccc2F)cc1 | -1.69 | i | -9.14* | i | i | -9.1 | 84.7* | 0.157*
CS(=O)(=O)NNP(=O)(NNS(C)(=O)=O)NC(=O)c1ccc(Br)cc1 | 0.23 | i | i | i | i | -10.3 | . | .
CC(C)(C#CC(=O)O)OOC(c1ccccc1)(c1ccccc1)c1ccccc1 | 0.46 | i | i | i | i | -13.1 | . | . | KCNK9 block conf=i;Kir2-1 spec=i;HEK293 Tl ctr=i
Cc1ccccc1NS(=O)(=O)c1ccc(OCC(=O)N2CCN(C)CC2)cc1 | -1.02 | i | i | i | i | -8.8 | . | . | KCNK9 block conf=i;Kir2-1 spec=i;HEK293 Tl ctr=i
Oc1ccccc1-[n+]1c(-c2ccccc2)cc(-c2ccccc2)c(O)c1-c1ccccc1 | -0.82 | -8.4* | i | i | i | -6.1 | . | . | KCNK9 block conf=i;Kir2-1 spec=i;HEK293 Tl ctr=i
Fc1ccc(C[n+]2c(-c3ccccc3)cc(-c3ccccc3)cc2-c2ccccc2)cc1 | -9.27* | -11.5* | . | 6* | i | -24.0 | . | . | KCNK9 block conf=51.5%*;Kir2-1 spec=67.5%*;HEK293 Tl ctr=i
COc1cccc(C(=O)C2CCCN(Cc3cnn(C(C)C)c3)C2)c1 (stereo not drawn) | -0.15 | i | i | i | i | -11.4 | . | .
CC1(C)C(=O)CC[C@@]2(C)C1=CCC1C2CC[C@]2(C)C(=O)CCC12 (stereo partly drawn) | . | . | i | . | . | . | . | .
CCOc1ccc(NC(=O)CCNC(=O)N2C[C@H]3C[C@@H](C2)c2cccc(=O)n2C3)cc1 | 1.11 | i | i | i | i | -6.2 | . | .
CCCCn1c(=O)c(C(=O)Nc2ccccn2)c(O)c2ccccc21 | 0.54 | i | -8.72* | 7* | i | -4.2 | 104.0* | 0.142*
COC(=O)C1=C(c2ccc3ccccc3c2)C[C@@H]2CC[C@H]1N2C(=O)N1CCC(C)CC1 | . | . | i | . | . | . | . | .
Cc1ccc(CN2CCCC(C(=O)c3sccc3C)C2)o1 (stereo not drawn) | 0.41 | i | i | i | i | -14.5 | . | . | KCNK9 block conf=i;Kir2-1 spec=i;HEK293 Tl ctr=i
O=C(NCc1ccccc1)c1cccn(Cc2ccccc2)c1=O | -0.56 | i | -9.78* | i | i | -12.3 | 108.0* | i
CCC(=NCc1cc(OC)cc(OC)c1)c1c(O)n(C2CCCCC2)c(=O)[nH]c1=O | -1.61 | i | i | i | i | -11.0 | . | .
Cc1ccc(Cn2ccccc2=N)cc1 | 1.44 | i | i | i | i | -6.8 | . | .
COc1ccc(C2=NCC(=O)N(CC(=O)NCc3ccco3)c3sc4c(c32)CCCC4)cc1 | 0.88 | i | -8.88* | i | i | -5.8 | 104.3* | i
O=C(c1ccccc1F)c1cn(Cc2ccc(F)cc2)c2ccccc12 | 0.62 | -8.7* | i | i | i | -6.5 | . | . | KCNK9 block conf=50.0%*;Kir2-1 spec=i;HEK293 Tl ctr=33.5%*
CN1C(=O)C(=Cc2c(OCc3cnc(Cl)s3)ccc3ccccc23)C(=O)N(C)C1=O | -0.24 | -15.4* | -9.03* | i | i | -25.2 | 101.3* | i | KCNK9 block conf=70.0%*;Kir2-1 spec=i;HEK293 Tl ctr=27.0%*
Clc1ccc(C(Cn2ccnc2)OCc2csc3c(Cl)cccc23)c(Cl)c1 (stereo not drawn) | . | . | -11.6* | . | . | . | 105.3* | 0.156*
COC(=O)C1=C(c2ccc(Cl)c(C(F)(F)F)c2)C[C@@H]2CC[C@H]1N2C(=O)N1CCC(C)CC1 | . | . | i | . | . | . | . | .
